Assay results collected from several papers.
Target: Cyclin-dependent kinase 11A (CDK11A, Homo sapiens, UniProt Q9UQ88)
Sequence (Q9UQ88 1-783, as in one of the studies): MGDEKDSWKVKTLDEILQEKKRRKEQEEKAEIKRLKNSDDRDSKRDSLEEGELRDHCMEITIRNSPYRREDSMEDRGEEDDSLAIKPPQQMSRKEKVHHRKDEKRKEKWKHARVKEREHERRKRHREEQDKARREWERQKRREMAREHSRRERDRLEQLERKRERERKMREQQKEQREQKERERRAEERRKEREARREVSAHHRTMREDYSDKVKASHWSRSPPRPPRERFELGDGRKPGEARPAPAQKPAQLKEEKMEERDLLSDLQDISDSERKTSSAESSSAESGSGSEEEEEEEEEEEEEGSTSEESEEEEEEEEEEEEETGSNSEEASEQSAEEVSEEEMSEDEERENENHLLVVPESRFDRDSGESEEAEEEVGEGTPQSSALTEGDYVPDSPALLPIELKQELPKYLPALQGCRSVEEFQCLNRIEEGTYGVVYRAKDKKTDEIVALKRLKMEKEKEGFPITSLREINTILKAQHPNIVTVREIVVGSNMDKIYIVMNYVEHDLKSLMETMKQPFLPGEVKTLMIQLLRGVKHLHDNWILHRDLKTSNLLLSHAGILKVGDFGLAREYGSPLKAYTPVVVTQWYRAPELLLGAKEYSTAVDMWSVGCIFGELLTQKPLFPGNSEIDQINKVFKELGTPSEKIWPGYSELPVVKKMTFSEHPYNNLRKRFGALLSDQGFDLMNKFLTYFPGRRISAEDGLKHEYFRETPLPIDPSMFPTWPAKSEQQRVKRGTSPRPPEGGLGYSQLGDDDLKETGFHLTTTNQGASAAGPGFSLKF

The remaining binding of `CNC(=O)c1ccc(Nc2ncc(C(F)(F)F)c(NCc3nccnc3N(C)S(C)(=O)=O)n2)cc1` is reported as 77% (binding; competition with immobilised ligand; 0.1 µM).
For `CNC(=O)[C@@H]1CC[C@@H](n2c(-c3ccc4cnccc4c3)nc3ccc(C(=O)NCc4cccc(C(N)=O)c4)cc32)C1`, the remaining binding was 100% (binding; competition with immobilised ligand; 1 µM).
The remaining binding of `NS(=O)(=O)c1cc(NC(=O)C2(c3ccccc3Cl)CC2)ccc1Oc1cccc(Cl)c1` is reported as 73% (binding; competition with immobilised ligand; 1 µM).
`CN(c1nccc(-c2cnn3ncccc23)n1)C1CC1` has a remaining binding of 100% (binding; 1 µM).
With `O=C(NCc1ncc(C(F)(F)F)cc1Cl)c1ccc2c(c1)C1(CCS(=O)(=O)CC1)[C@@H](C1CC1)N2S(=O)(=O)c1ccc(F)cc1` the remaining binding was 100% (binding; competition with immobilised ligand; 1 µM).
For `O=C(Nc1c[nH]nc1C(=O)NC1CCNCC1)c1cc(F)cc(F)c1`, the remaining binding was 100% (binding; competition with immobilised ligand; 1 µM).
`F[C@@H]1CCN(c2nccc(-c3cnn4ncccc34)n2)C1` gave a remaining binding of 100% (binding; 1 µM).
For `CNC(=O)Nc1ccc2c(c1)[C@@]1(CC2)OC(=O)N(CC(=O)N(Cc2ccc(F)cc2)[C@@H](C)C(F)(F)F)C1=O`, the remaining binding was 94% (binding; competition with immobilised ligand; 1 µM).
The remaining binding of `COc1ccnn2ncc(-c3ccnc(N(C)C)n3)c12` is reported as 100% (binding; 1 µM).
For `Cc1noc([C@H]2C[C@@H](c3ccc(C(F)(F)F)cc3)CN(C(=O)N3CCS(=O)(=O)C3)C2)n1`, the remaining binding was 100% (binding; competition with immobilised ligand; 1 µM).
`O=C(NCCCN1CCOCC1)c1ccc(Nc2nccc(-c3cc4ccccc4s3)n2)cc1` has a remaining binding of 56% (binding; competition with immobilised ligand; 1 µM).
`COc1cnc(Nc2cccc(S(N)(=O)=O)c2)nc1N1CCN(c2ccccc2)CC1` has a remaining binding of 93% (binding; competition with immobilised ligand; 1 µM).
For `C[C@H]1CCN(c2nccc(-c3cnn4ncccc34)n2)C1`, the remaining binding was 81% (binding; 1 µM).
The remaining binding of `C=CC(=O)N1CCC(C(=O)NCC(=O)N2CCN(c3nc(-c4cnc(N)nc4C(F)F)nc(N4CCOCC4)n3)CC2)CC1` is reported as 97% (binding; competition with immobilised ligand; 1 µM).
The remaining binding of `O=C(c1ccc(Nc2nccc(-c3cc4ccccc4s3)n2)cc1)N1CCC(N2CCCC2)CC1` is reported as 80% (binding; competition with immobilised ligand; 1 µM).
For `C[C@@H](c1ccc(-n2cnc3c(N)ncnc32)cc1)N1CCc2nn(C)c(Cc3ccccc3)c2C1=O`, the remaining binding was 100% (binding; competition with immobilised ligand; 0.1 µM).
With `Cc1cnn2ncc(-c3ccnc(N(C)C)n3)c2c1` the remaining binding was 100% (binding; 1 µM).
`CCC(=O)N[C@H]1CC[C@@H](C(=O)N(C)c2ccc(-c3nc4ccccc4o3)cc2)C1` has a remaining binding of 97% (cell-free assay; competition with immobilised ligand; 1 µM).
`N[C@H]1CCN(c2nccc(-c3cnn4ncccc34)n2)C1` has a remaining binding of 82% (binding; 1 µM).
`O=C(c1ccc(Nc2ncc(Cl)c(-c3ccc(Cl)s3)n2)cc1)N1CCC(N2CCCC2)CC1` has a remaining binding of 39% (binding; competition with immobilised ligand; 1 µM).
